According to ChEMBL document CHEMBL1629690, “Development of hexadecyloxypropyl tenofovir (CMX157) for treatment of infection caused by wild-type and nucleoside/nucleotide-resistant HIV” (Antimicrob Agents Chemother, 2010):

Test system: Human immunodeficiency virus 1
Test: Antiviral activity against HIV1 isolate 211 harboring reverse transcriptase D67N/K70R/T215F/K219E/M184V mutant gene by phenosense assay relative to wild type
Format: functional
Details: not given
In short: (§1)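 PhenoSense HIV recombinant virus assay: patient-derived HIV-1 with major NRTI resistance mutations tested against increasing drug concentrations to give inhibition curves. EC50 is the concentration giving 50% inhibition. Fold change is the test recombinant EC50 divided by the EC50 of a drug-sensitive wild-type reference virus. Panel of 30 NRTI-resistant isolates plus two wild-type viruses.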

| SMILES | fold change (FC) |
| --- | --- |
| Nc1nc(NC2CC2)c2ncn([C@H]3C=C[C@@H](CO)C3)c2n1 [ABACAVIR] | 4.4 |

Test system: Human immunodeficiency virus 1
Test: Antiviral activity against HIV1 isolate 194 harboring reverse transcriptase M41L/T215Y/M184V mutant gene by phenosense assay relative to wild type
Format: functional
Details: not given
In short: (§2)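 Recombinant-virus PhenoSense HIV assay run on a panel of 30 NRTI-resistant HIV-1 mutants and two wild-type viruses. Each virus is tested across increasing drug concentrations to give an inhibition curve and EC50. Fold change is the test recombinant EC50 divided by the EC50 of the drug-sensitive wild-type reference virus.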

| SMILES | fold change (FC) |
| --- | --- |
| Nc1nc(NC2CC2)c2ncn([C@H]3C=C[C@@H](CO)C3)c2n1 [ABACAVIR] | 5.4 |

Test system: Human immunodeficiency virus 1
Test: Antiviral activity against HIV1 isolate 162 harboring reverse transcriptase A62V/V75I/F77L/Y115F/F116Y/Q151M/M184V mutant gene by phenosense assay relative to wild type
Format: functional
Details: not given
In short: as §2

| SMILES | fold change (FC) |
| --- | --- |
| Nc1nc(NC2CC2)c2ncn([C@H]3C=C[C@@H](CO)C3)c2n1 [ABACAVIR] | >29 |

Test system: Human immunodeficiency virus 1
Test: Antiviral activity against HIV1 isolate 069 harboring reverse transcriptase D67E/T69SSG/V75M/M184V/L210W/T215Y mutant gene by phenosense assay
Format: functional, organism-based
Details: Human immunodeficiency virus 1, isolate 069
In short: as §2

| SMILES | EC50 [µM] |
| --- | --- |
| Nc1nc(NC2CC2)c2ncn([C@H]3C=C[C@@H](CO)C3)c2n1 [ABACAVIR] | 47 |

Test system: Human immunodeficiency virus 1
Test: Antiviral activity against HIV1 isolate 203 harboring reverse transcriptase M41L/L210W/T215Y/M184V mutant gene by phenosense assay
Format: functional, organism-based
Details: Human immunodeficiency virus 1, isolate 203
In short: as §1

| SMILES | EC50 [µM] |
| --- | --- |
| Nc1nc(NC2CC2)c2ncn([C@H]3C=C[C@@H](CO)C3)c2n1 [ABACAVIR] | 8.2 |

Test system: Human immunodeficiency virus 1
Test: Antiviral activity against HIV1 isolate 069 harboring reverse transcriptase D67E/T69SSG/V75M/M184V/L210W/T215Y mutant gene by phenosense assay relative to wild type
Format: functional
Details: not given
In short: as §2

| SMILES | fold change (FC) |
| --- | --- |
| Nc1nc(NC2CC2)c2ncn([C@H]3C=C[C@@H](CO)C3)c2n1 [ABACAVIR] | 26 |

Test system: Human immunodeficiency virus 1
Test: Antiviral activity against HIV1 isolate 203 harboring reverse transcriptase M41L/L210W/T215Y/M184V mutant gene by phenosense assay relative to wild type
Format: functional
Details: not given
In short: as §1

| SMILES | fold change (FC) |
| --- | --- |
| Nc1nc(NC2CC2)c2ncn([C@H]3C=C[C@@H](CO)C3)c2n1 [ABACAVIR] | 4.6 |

Test system: Human immunodeficiency virus 1
Test: Antiviral activity against HIV1 isolate 063 harboring reverse transcriptase M41L/D67N/K70R/M184V/L210W/T215Y/K219E mutant gene by phenosense assay
Format: functional, organism-based
Details: Human immunodeficiency virus 1, isolate 063
In short: as §2

| SMILES | EC50 [µM] |
| --- | --- |
| Nc1nc(NC2CC2)c2ncn([C@H]3C=C[C@@H](CO)C3)c2n1 [ABACAVIR] | 14 |

Test system: Human immunodeficiency virus 1
Test: Antiviral activity against HIV1 isolate 206 harboring reverse transcriptase D67N/K70R mutant gene by phenosense assay relative to wild type
Format: functional
Details: not given
In short: as §1

| SMILES | fold change (FC) |
| --- | --- |
| Nc1nc(NC2CC2)c2ncn([C@H]3C=C[C@@H](CO)C3)c2n1 [ABACAVIR] | 1.4 |

Test system: Human immunodeficiency virus 1
Test: Antiviral activity against HIV1 isolate 188 harboring reverse transcriptase T215Y/M184V mutant gene by phenosense assay
Format: functional, organism-based
Details: Human immunodeficiency virus 1, isolate 188
In short: as §2

| SMILES | EC50 [µM] |
| --- | --- |
| Nc1nc(NC2CC2)c2ncn([C@H]3C=C[C@@H](CO)C3)c2n1 [ABACAVIR] | 7.6 |

Test system: Human immunodeficiency virus 1
Test: Antiviral activity against HIV1 isolate 071 harboring reverse transcriptase 65R/S68N/184V mutant gene by phenosense assay relative to wild type
Format: functional
Details: not given
In short: as §2

| SMILES | fold change (FC) |
| --- | --- |
| Nc1nc(NC2CC2)c2ncn([C@H]3C=C[C@@H](CO)C3)c2n1 [ABACAVIR] | 6.6 |

Test system: Human immunodeficiency virus 1
Test: Antiviral activity against HIV1 isolate 153 harboring reverse transcriptase L74V mutant gene by phenosense assay
Format: functional, organism-based
Details: Human immunodeficiency virus 1, isolate 153
In short: as §2

| SMILES | EC50 [µM] |
| --- | --- |
| Nc1nc(NC2CC2)c2ncn([C@H]3C=C[C@@H](CO)C3)c2n1 [ABACAVIR] | 3.4 |

Test system: Human immunodeficiency virus 1
Test: Antiviral activity against HIV1 isolate 067 harboring reverse transcriptase A62V/D67G/T69SVG/V75I/T215I mutant gene by phenosense assay
Format: functional, organism-based
Details: Human immunodeficiency virus 1, isolate 067
In short: as §2

| SMILES | EC50 [µM] |
| --- | --- |
| Nc1nc(NC2CC2)c2ncn([C@H]3C=C[C@@H](CO)C3)c2n1 [ABACAVIR] | 33 |

Test system: Human immunodeficiency virus 1
Test: Antiviral activity against HIV1 isolate 212 harboring reverse transcriptase L210W/T215Y mutant gene by phenosense assay relative to wild type
Format: functional
Details: not given
In short: as §1

| SMILES | fold change (FC) |
| --- | --- |
| Nc1nc(NC2CC2)c2ncn([C@H]3C=C[C@@H](CO)C3)c2n1 [ABACAVIR] | 2.1 |

Test system: Human immunodeficiency virus 1
Test: Antiviral activity against HIV1 isolate 070 harboring reverse transcriptase 65R/S68G mutant gene by phenosense assay relative to wild type
Format: functional
Details: not given
In short: as §2

| SMILES | fold change (FC) |
| --- | --- |
| Nc1nc(NC2CC2)c2ncn([C@H]3C=C[C@@H](CO)C3)c2n1 [ABACAVIR] | 3.2 |

Test system: Human immunodeficiency virus 1
Test: Antiviral activity against HIV1 isolate 192 harboring reverse transcriptase M41L/T215Y mutant gene by phenosense assay relative to wild type
Format: functional
Details: not given
In short: as §2

| SMILES | fold change (FC) |
| --- | --- |
| Nc1nc(NC2CC2)c2ncn([C@H]3C=C[C@@H](CO)C3)c2n1 [ABACAVIR] | 1.9 |

Test system: Human immunodeficiency virus 1
Test: Antiviral activity against HIV1 isolate 201 harboring reverse transcriptase M41L/L210W/T215Y mutant gene by phenosense assay
Format: functional, organism-based
Details: Human immunodeficiency virus 1, isolate 201
In short: as §2

| SMILES | EC50 [µM] |
| --- | --- |
| Nc1nc(NC2CC2)c2ncn([C@H]3C=C[C@@H](CO)C3)c2n1 [ABACAVIR] | 4.2 |

Test system: Human immunodeficiency virus 1
Test: Antiviral activity against HIV1 isolate 215 harboring reverse transcriptase D67N/K70E mutant gene by phenosense assay
Format: functional, organism-based
Details: Human immunodeficiency virus 1, isolate 215
In short: as §1

| SMILES | EC50 [µM] |
| --- | --- |
| Nc1nc(NC2CC2)c2ncn([C@H]3C=C[C@@H](CO)C3)c2n1 [ABACAVIR] | 2.4 |
